In ChEMBL document CHEMBL4145582, “Cytotoxic and Antibacterial Eremophilane Sesquiterpenes from the Marine-Derived Fungus Cochliobolus lunatus SCSIO41401” (J Nat Prod, 2018):
Values after ≈ are worked out from the molar mass of the structure shown. Active and inactive are the calls of the source. The rule behind the calls is not given here.

Legend:
Escherichia coli = assay: Antimicrobial activity against Escherichia coli ATCC 25922 after 24 hrs by serial dilution method; type: functional; conditions: for MIC: ATCC 25922, 24 h
Procedure, shortened: (§1)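 Serial broth dilution in 96-well microtiter plates. Compounds and controls are dissolved in DMSO as stock. Bacteria are grown overnight at 37 °C, then diluted to 10^6 cfu/mL. E. coli and S. aureus are grown in Luria–Bertani broth. P. multocida and E. rhusiopathiae are grown in trypticase soy broth with 10% calf serum. Plates are incubated at 37 °C for 24 h and read at 630 nm.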

SGC-7901 = assay: Cytotoxicity against human SGC7901 cells after 6 days by MTT assay; type: functional, cell-based; conditions: for IC50: SGC-7901, 144 h
Procedure, shortened: (§2)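 HepG-2 and SGC7901 cells; growth inhibition read by MTT method, with 5-fluorouracil as positive control.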

Staphylococcus aureus = assay: Antimicrobial activity against Staphylococcus aureus subsp. aureus Rosenbach ATCC 25923 after 24 hrs by serial dilution method; type: functional; conditions: for MIC: Rosenbach ATCC 25923, 24 h; procedure, shortened: as §1
HepG2 = assay: Cytotoxicity against human HepG2 cells after 6 days by MTT assay; type: functional, cell-based; conditions: for IC50: HepG2, 144 h; procedure, shortened: as §2
[1] = system: Erysipelothrix rhusiopathiae; assay: Antimicrobial activity against Erysipelothrix rhusiopathiae ATCC 19414 after 24 hrs by serial dilution method; type: functional; conditions: for MIC: ATCC 19414, 24 h; procedure, shortened: as §1
OS-RC-2 = assay: Cytotoxicity against human OS-RC2 cells after 72 hrs by CCK8 assay; type: functional, cell-based; conditions: for IC50: OS-RC-2, 72 h
Procedure, shortened: (§3)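 Renal cancer lines ACHN, 786-O and OS-RC-2; cell viability read by CCK-8 assay, with sorafenib as positive control.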

Pasteurella multocida = assay: Antimicrobial activity against Pasteurella multocida subsp. multocida ATCC 43137 after 24 hrs by serial dilution method; type: functional; conditions: for MIC: ATCC 43137, 24 h; procedure, shortened: as §1
ACHN = assay: Cytotoxicity against human ACHN cells after 72 hrs by CCK8 assay; type: functional, cell-based; procedure, shortened: as §3
786-0 = assay: Cytotoxicity against human 786-O cells after 72 hrs by CCK8 assay; type: functional, cell-based; conditions: for IC50: 786-0, 72 h; procedure, shortened: as §3

With `CN[C@@H]1[C@H](O[C@H]2[C@H](O[C@H]3[C@H](O)[C@@H](O)[C@H](N=C(N)N)[C@@H](O)[C@@H]3N=C(N)N)O[C@@H](C)[C@]2(O)C=O)O[C@@H](CO)[C@H](O)[C@H]1O` [STREPTOMYCIN] the MIC (Escherichia coli) was 25 µg/mL (≈ 43 µM).
`COC(=O)[C@]12Oc3cc(C)c(-c4ccc(O)c5c4O[C@@]4(C(=O)OC)C(=C(O)C[C@@H](C)[C@H]4O)C5=O)c(O)c3C(=O)C1=C(O)CC[C@H]2O` gave an MIC (Escherichia coli) greater than 100 µg/mL, an IC50 (SGC-7901) greater than 50 µM and an MIC (Staphylococcus aureus) of 50 µg/mL (≈ 78.3 µM). For the same compound, the IC50 (HepG2) was greater than 50 µM, the MIC [1] was 25 µg/mL (≈ 39.1 µM) and the IC50 (OS-RC-2) was greater than 50 µM. It also gave an MIC (Pasteurella multocida) of 13 µg/mL (≈ 20.4 µM), an IC50 (ACHN) greater than 50 µM and an IC50 (786-0) of 46 µM.
`Cc1cc(O)c2c(c1)C(=O)c1cc(O)cc(O)c1C2=O` [EMODIN] was tested, and the MIC (Escherichia coli) was greater than 100 µg/mL, the IC50 (SGC-7901) was 5.6 µM and the MIC (Staphylococcus aureus) was 100 µg/mL (≈ 370 µM). It also gave an IC50 (HepG2) of 1.7 µM, an MIC [1] greater than 100 µg/mL and an MIC (Pasteurella multocida) greater than 100 µg/mL.
With `Cc1cc(=O)c2c(C)cc(O)cc2o1` the Activity (Escherichia coli) was “inactive”, the Activity (SGC-7901) was “inactive” and the Activity (Staphylococcus aureus) was “inactive”. For the same compound, the Activity (HepG2) was “inactive”, the Activity [1] was “inactive” and the Activity (OS-RC-2) was “inactive”. For the same compound, the Activity (Pasteurella multocida) was “inactive”, the Activity (ACHN) was “inactive” and the Activity (786-0) was “inactive”.
`CC[C@@H]1OC(=O)c2c1ccc(O)c2O` was tested, and the MIC (Escherichia coli) was greater than 100 µg/mL, the IC50 (SGC-7901) was greater than 50 µM and the MIC (Staphylococcus aureus) was greater than 100 µg/mL. The IC50 (HepG2) was greater than 50 µM, the MIC [1] was greater than 100 µg/mL and the IC50 (OS-RC-2) was greater than 50 µM. For the same compound, the MIC (Pasteurella multocida) was greater than 100 µg/mL, the IC50 (ACHN) was greater than 50 µM and the IC50 (786-0) was greater than 50 µM.
For `CC1(C)S[C@@H]2[C@H](NC(=O)Cc3ccccc3)C(=O)N2[C@H]1C(=O)O` [PENICILLIN G], the MIC (Staphylococcus aureus) was 13 µg/mL (≈ 38.9 µM), the MIC [1] was 13 µg/mL (≈ 38.9 µM) and the MIC (Pasteurella multocida) was 13 µg/mL (≈ 38.9 µM).
`CC[C@@H]1OC(=O)c2cc(O)c(O)cc21` showed an MIC (Escherichia coli) greater than 100 µg/mL, an IC50 (SGC-7901) greater than 50 µM and an MIC (Staphylococcus aureus) greater than 100 µg/mL. For the same compound, the IC50 (HepG2) was greater than 50 µM, the MIC [1] was greater than 100 µg/mL and the IC50 (OS-RC-2) was greater than 50 µM. It also gave an MIC (Pasteurella multocida) greater than 100 µg/mL, an IC50 (ACHN) of 34 µM and an IC50 (786-0) of 28 µM.
